Test results taken from ChEMBL document CHEMBL4673248, “Discovery and Characterization of BAY 1214784, an Orally Available Spiroindoline Derivative Acting as a Potent and Selective Antagonist of the Human Gonadotropin-Releasing Hormone Receptor as Proven in a First-In-Human Study in Postmenopausal Women” (J Med Chem, 2020).
Values after ≈ are worked out from the molar mass of the structure shown.

Legend:
[1] = Oral bioavailability in Wistar rat at 2 mg/kg by LC-MS/MS analysis; type: ADME, organism-based; conditions: in vivo
[2] = Aqueous solubility of compound at pH 6.5 incubated for 24 hrs under shaking condition by HPLC-MS/MS analysis; type: physicochemical; conditions: aqueous solution
In short: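 Compound from 1 mM DMSO solution, pH 6.5 buffer added, shaken 24 h at rt. Filtered, dissolved compound quantified by HPLC-MS/MS.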

[3] = Chemical stability of compound at pH 1 to 10 measured up to 24 hrs by UV-HPLC analysis; type: physicochemical; conditions: buffer, pH 1, 24 h
In short: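 10 mM DMSO stock diluted in MeCN, then into pH 1, 7 or 10 buffer. Held at 37 °C, HPLC-UV injections at 0, 1, 2 and 24 h. Recovery given as peak area relative to time zero.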

[4] = Antagonist activity at cynomolgus monkey GnRH receptor expressed in CHO-K1 cells assessed as inhibition of buserelin-induced response preincubated for 20 mins followed by buserelin addition and measured after 60 mins by TR-FRET assay; type: cell-based; conditions: Macaca fascicularis
In short: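 Frozen CHO-K1 cells expressing cynomolgus receptor: thawed, 1 h recovery at 37 °C with IP1-d2 tracer. 5000 cells/well in Ham's F12, 20 min preincubation with compound at rt. Buserelin added at 1× EC80 in HEPES stimulation buffer pH 7.4 with LiCl, 60 min at 37 °C. Lysis with Tb-anti-IP1 antibody (1:20), HTRF IP1 read after 60 min. Duplicates, up to 11 concentrations.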

Homo sapiens = assay: Suppression of plasma luteinizing hormone level in postmenopausal woman at 300 mg, po administered as single dose using SMEDDS formulation by ECLIA relative to control; type: functional
[5] = Clearance in dog liver microsomes; type: ADME, Canis lupus familiaris, Microsome
[6] = molecular target: T1, Gonadotropin-releasing hormone receptor (Homo sapiens, UniProt P30968); assay: Inhibition of Tag-lite green-labeled agonist binding to terbium fluorophore-labeled human N-terminal SNAP-tag GnRh receptor expressed in HEK293 cells assessed as dissociation constant by TR-FRET assay; type: cell-based
T1 sequence (P30968 whole entry): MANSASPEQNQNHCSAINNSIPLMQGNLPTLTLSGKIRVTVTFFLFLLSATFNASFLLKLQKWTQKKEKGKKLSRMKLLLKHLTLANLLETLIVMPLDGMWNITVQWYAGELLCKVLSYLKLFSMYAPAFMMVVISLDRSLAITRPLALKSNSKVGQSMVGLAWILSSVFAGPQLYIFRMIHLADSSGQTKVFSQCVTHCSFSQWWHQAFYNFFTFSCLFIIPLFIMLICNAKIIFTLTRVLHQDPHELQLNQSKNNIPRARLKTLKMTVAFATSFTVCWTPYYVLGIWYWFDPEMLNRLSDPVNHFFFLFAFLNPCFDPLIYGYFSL

[7] = Maximum oral bioavailability in human liver microsomes based well stirred liver model at 1 uM measured after 2 to 60 mins in presence of NADP generating system by LC-MS/MS analysis; type: ADME, Microsome; conditions: time 2-60 min, read-out: Fmax
In short: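 Human liver microsomes at 0.5 mg/mL in 100 mM phosphate pH 7.4, 37 °C, G6P/NADP/G6PDH cofactor mix. Compound 1 µM, sampled at 2, 8, 16, 30, 45 and 60 min into cold MeOH, LC-MS/MS. Half-life to intrinsic clearance. Fmax from well-stirred model with liver blood flow 1.32 L/h/kg.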

[8] = Toxicity in postmenopausal woman at 5 to 450 mg, po administered as single dose using SMEDDS formulation; conditions: human, in vivo
[9] = Apparent permeability across basolateral to apical side in human Caco2 cells at 2 uM measured after 2 hrs by LC-MS/MS analysis; type: ADME, cell-based; conditions: Caco-2
In short: (§1)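 Caco-2 monolayers grown 15 d, integrity checked by TEER. Compound 2 µM added apical or basolateral in FCS-free HEPES carbonate buffer pH 7.2, incubated 2 h at 37 °C. Both compartments sampled before and after, analysed by LC-MS/MS after MeOH precipitation. Papp computed from receiver peak area, surface area and time. Efflux ratio taken as Papp B–A/Papp A–B.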

[10] = Clearance in human hepatocytes; type: ADME, cell-based, Hepatocyte
[11] = Maximum oral bioavailability in dog liver microsomes based well stirred liver model; type: ADME, Canis lupus familiaris, Microsome; conditions: read-out: Fmax
[12] = Fraction unbound in human plasma; type: ADME, cell-free
Cannabinoid receptor 1 = Cannabinoid receptor 1 (Homo sapiens, UniProt P21554); assay: Inhibition of CB1 receptor (unknown origin)
Chain of Cannabinoid receptor 1 (P21554 whole entry): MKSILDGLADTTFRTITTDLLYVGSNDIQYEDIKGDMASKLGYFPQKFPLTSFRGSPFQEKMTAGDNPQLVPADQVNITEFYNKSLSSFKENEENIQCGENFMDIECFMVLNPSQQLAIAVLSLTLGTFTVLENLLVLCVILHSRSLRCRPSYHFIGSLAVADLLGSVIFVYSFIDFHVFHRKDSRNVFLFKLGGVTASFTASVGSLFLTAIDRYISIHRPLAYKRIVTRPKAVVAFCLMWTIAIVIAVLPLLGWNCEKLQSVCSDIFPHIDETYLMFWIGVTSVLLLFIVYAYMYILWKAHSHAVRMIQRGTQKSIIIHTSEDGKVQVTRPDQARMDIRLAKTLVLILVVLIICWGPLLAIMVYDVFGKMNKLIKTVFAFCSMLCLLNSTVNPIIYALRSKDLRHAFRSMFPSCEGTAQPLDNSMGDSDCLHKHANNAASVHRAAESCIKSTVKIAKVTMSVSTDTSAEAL

[13] = molecular target: T1, Gonadotropin-releasing hormone receptor; assay: Inhibition of Tag-lite green-labeled agonist binding to terbium fluorophore-labeled human N-terminal SNAP-tag GnRh receptor expressed in HEK293 cells assessed as equilibrium dissociation constant by TR-FRET assay; type: cell-based
[14] = Clearance in rat liver microsomes at 1 uM measured upto 60 mins in presence of NADP generating system by LC-MS/MS analysis; type: ADME, Microsome; conditions: 1 h
[15] = Half life in Wistar rat at 0.5 mg/kg, iv by LC-MS/MS analysis; type: ADME, organism-based; conditions: in vivo
[16] = Efflux ratio of apparent permeability across basolateral to apical side over apical to basolateral side in human Caco2 cells at 2 uM measured after 2 hrs by LC-MS/MS analysis; type: ADME, cell-based; conditions: Caco-2; in short: as §1
[17] = Clearance in cynomolgus monkey liver microsomes; type: ADME, Macaca fascicularis, Microsome
Cytochrome P450 3A4 = Cytochrome P450 3A4 (Homo sapiens, UniProt P08684); assay: Irreversible inhibition of CYP3A4 in human liver microsomes using midazolam as substrate; type: ADME
Chain of Cytochrome P450 3A4 (P08684 whole entry): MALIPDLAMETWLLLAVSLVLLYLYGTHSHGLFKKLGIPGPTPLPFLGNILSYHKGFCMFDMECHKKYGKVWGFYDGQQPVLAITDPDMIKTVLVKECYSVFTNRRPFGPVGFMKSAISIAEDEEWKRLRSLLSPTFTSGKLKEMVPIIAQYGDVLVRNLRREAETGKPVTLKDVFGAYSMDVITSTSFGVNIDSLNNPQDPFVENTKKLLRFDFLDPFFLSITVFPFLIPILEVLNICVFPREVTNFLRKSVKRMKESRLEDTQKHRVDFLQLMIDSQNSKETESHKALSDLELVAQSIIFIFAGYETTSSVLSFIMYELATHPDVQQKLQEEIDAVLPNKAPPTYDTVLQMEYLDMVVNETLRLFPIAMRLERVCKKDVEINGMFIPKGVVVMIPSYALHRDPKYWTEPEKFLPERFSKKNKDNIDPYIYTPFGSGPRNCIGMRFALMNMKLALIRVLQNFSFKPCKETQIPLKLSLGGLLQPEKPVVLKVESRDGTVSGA

[18] = molecular target: T2, Gonadotropin-releasing hormone receptor (Rattus norvegicus, UniProt P30969); assay: Antagonist activity at rat GnRH receptor expressed in CHO-K1 cells assessed as inhibition of buserelin-induced response preincubated for 20 mins followed by buserelin addition and measured after 60 mins by TR-FRET assay; type: cell-based
T2 sequence (P30969 whole entry): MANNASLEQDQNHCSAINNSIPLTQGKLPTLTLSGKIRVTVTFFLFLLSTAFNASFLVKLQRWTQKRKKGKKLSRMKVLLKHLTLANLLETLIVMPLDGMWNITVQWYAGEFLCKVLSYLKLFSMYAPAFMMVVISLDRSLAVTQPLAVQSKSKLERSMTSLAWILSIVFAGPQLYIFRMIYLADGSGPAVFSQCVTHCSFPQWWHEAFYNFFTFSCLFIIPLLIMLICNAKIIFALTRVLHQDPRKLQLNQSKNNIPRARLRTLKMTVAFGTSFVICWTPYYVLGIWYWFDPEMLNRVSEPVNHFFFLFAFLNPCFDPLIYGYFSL
In short: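 Frozen rat-receptor cells: thawed, seeded overnight in serum-containing Ham's F12, Accutase-harvested, resuspended in serum-free medium with IP1-d2, 1 h at 37 °C. 1.0 × 10^4 cells/well, 20 min compound preincubation at rt, then 1× EC80 LHRH or buserelin in HEPES stimulation buffer pH 7.4 for 60 min at 37 °C. Tb-anti-IP1 lysis (1:38), HTRF read 60 min later.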

[19] = Clearance in cynomolgus monkey hepatocytes; type: ADME, cell-based, Macaca fascicularis, Hepatocyte

bioavailability [1]: 48%
solubility at 24 h [2]: 7.1 µg/mL (≈ 10.6 µM)
Stabilty [3]: Stable
IC50 [4]: 35 nM
CLH [5]: 5.33 mL/min/kg
Kd [6]: 9.83 nM
Fh at 1 µM [7]: 100%
Papp B→A at 2 h, 2 µM [9]: 12.9 ×10⁻⁶ cm/s
CLH [10]: 1.7 mL/min/kg
Fh [11]: 85%
fraction unbound [12]: 0.014
IC50 (Cannabinoid receptor 1): 3400 nM
Kd [13]: 5.52 nM
CLH [14]: 6.33 mL/min/kg
half-life [15]: 16 h
efflux ratio at 2 h, 2 µM [16]: 10
CLH [17]: 8.17 mL/min/kg
IC50 (Cytochrome P450 3A4): > 10000 nM
IC50 [18]: 24 nM
CLH [19]: 11.8 mL/min/kg
Structure (SMILES): O=C(NCc1ncc(C(F)(F)F)cc1Cl)c1ccc2c(c1)C1(CCS(=O)(=O)CC1)[C@H](C1CC1)N2S(=O)(=O)c1ccc(F)cc1 [BAY-784]
Activity (Homo sapiens): 49%
Activity [8]: Non-Toxic
